High-throughput results deposited in PubChem by several laboratories.
The list is not random: actives were taken first. Their share in the collection is about 2.7%.
MsrA inhibitor – bovine MsrA inhibition; purified bovine MsrA, absorbance read-out; inhibition, % at 15.5 µM; 0.75% of 360,000 active; in the data active = inhibition above about 4.5%;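 also: 0% = vehicle wells with enzyme and 100% = reference inhibitor wells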
ARFGAP1 inh – rat ARFGAP1 inhibition; Q62848; Arfgap1-stimulated ARF1 GTP hydrolysis, GDP FP detection; inhibition, % at 16.5 µM; 0.26% of 360,000 active;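 active = inhibition above a per-plate limit, mean inhibition of low control wells plus 3 SD, cut at about 25% in these data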;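 also: 0% = DMSO wells with enzyme and 100% = wells lacking Arfgap1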
Target sequence (Q62848 1-136 limits assumed): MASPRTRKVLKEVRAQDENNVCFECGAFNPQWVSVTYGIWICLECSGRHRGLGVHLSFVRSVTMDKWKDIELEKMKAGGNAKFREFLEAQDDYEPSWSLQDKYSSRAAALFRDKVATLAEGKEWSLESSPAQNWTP
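System: truncated rat Arfgap1 GAP domain / Benchmarks: high control wells lacking Arfgap1, low control full reaction with DMSO / Times: compound-enzyme preincubation 20 min, reaction 120 min, detection 60 min, 25 °C / Repeats: one replicate per compound / Also added: human ARF1(Δ1-17)-GTP substrate / Measured by: Tracer-displacement fluorescence polarization with EDTA stop, 620/688 nm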
ASAP1 inh – blocks human ASAP1-stimulated Arf1 GTP hydrolysis; GDP FP detection; inhibition, % at 16.5 µM; 0.19% of 360,000 active; in the data active = inhibition above about 25%;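 also: 0% = vehicle with enzyme and substrate and 100% = no enzyme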
Target sequence (Q9ULH1 325-724 limits assumed): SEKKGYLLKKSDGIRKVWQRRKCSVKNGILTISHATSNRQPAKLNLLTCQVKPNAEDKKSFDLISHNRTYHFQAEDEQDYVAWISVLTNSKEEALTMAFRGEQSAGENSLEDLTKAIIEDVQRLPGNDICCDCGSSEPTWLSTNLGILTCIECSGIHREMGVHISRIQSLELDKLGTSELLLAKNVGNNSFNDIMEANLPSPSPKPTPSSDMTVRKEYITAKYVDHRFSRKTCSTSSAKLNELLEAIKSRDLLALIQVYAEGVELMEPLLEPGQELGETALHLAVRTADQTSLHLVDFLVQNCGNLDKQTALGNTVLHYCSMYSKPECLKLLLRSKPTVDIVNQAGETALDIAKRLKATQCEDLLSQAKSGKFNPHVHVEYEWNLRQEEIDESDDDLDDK
NR1D1 modulator – modulates human Rev-erb alpha binding to DNA | P20393 | Rev-erbα–FITC-DNA binding, fluorescence polarization, 90 min | activity, % at 10 µM | 0.79% of 370,000 active | AID 1259318;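 active = activity above about 14%, limit read from the data; passing the limit was not always enough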;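 also: 0% = DMSO wells with 35 nM protein and 100% = DMSO wells with 750 nM protein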
bovine MsrA act – activators of bovine methionine sulfoxide reductase A; purified bovine MsrA, absorbance read-out; activation, % at 10.6 µM; 0.3% of 360,000 active; AID 602163; in the data active = activation above about 7.5%;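 also: 0% = vehicle and 100% = reference activator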
sPLA2-III inh – Inhibits HGIII-sPLA2 liposome hydrolysis, primary screen; Q9NZ20; QFRET BODIPY PC-A2 liposome hydrolysis, fluorescence; inhibition, % at 12.2 µM; 0.56% of 370,000 active; AID 743126;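 active = inhibition above mean plus 3 SD of compounds lying within the high and low control bounds, cut at about 19% in these data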;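 also: 0% = median of test compound wells and 100% = no enzyme DMSO wells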
sPLA2 confirm – human GIII-sPLA2 inhibition, confirmation. shares compounds with sPLA2-III inh. recombinant hGIII-sPLA2, BODIPY PC-A2 QFRET fluorescence. inhibition, % at 12.2 µM. 34% of 2,000 active;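 active = mean inhibition across triplicates above the hit cutoff set in the earlier primary screen, cut at about 19% in these data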;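 also: 0% = enzyme with DMSO and 100% = DMSO wells lacking enzyme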
BODIPY interf – 535nm fluorescence interference, HGIII-sPLA2 counter-screen. shares compounds with sPLA2-III inh. BODIPY FL product fluorescence interference, QFRET. inhibition, % at 12.2 µM. 8.5% of 2,000 active. AID 743282;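 active = average inhibition above the solvent-only control mean plus 3 SD, cut at about 6% in these data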;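 also: 0% = DMSO with substrate plus product and 100% = DMSO with substrate alone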
535nm interf DR – interferes with 535nm fluorescence in dose response counter-screen. shares compounds with sPLA2-III inh. 240 tested, under 10 active. AID 743455. IC50, µM. BODIPY FL product fluorescence interference, cell-free;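 active = IC50 at or below 10 µM; inactive = IC50 above 10 µM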
Active calls of the source: *; x = no result shown.

SMILES	MsrA inhibitor	ARFGAP1 inh	ASAP1 inh	NR1D1 modulator	bovine MsrA act	sPLA2-III inh	sPLA2 confirm	BODIPY interf	others
O=c1ccn([C@@H]2O[C@H](CNCC3=Cc4cc(O)ccc4OC3)[C@@H](O)[C@H]2O)c(=O)[nH]1	1	4	18	-7	-2	20*	1	-5
Cc1cccn2c(=O)nc(SCC(=O)N3CCCC3)nc12	3	2	4	-1	0	8	x	x
CCCCCCCCN1C(=O)[C@@H](CC(=O)N2CCSCC2)C[C@@]2(C(=O)OC)C1=C[C@H](C(C)C)O[C@@H]2C1CC1	x	x	x	-2	x	6	x	x
Cc1ccc(C2CCN(C(=S)NC(C)C)C2)cc1 (stereo not drawn)	1	0	-2	0	1	23*	18	-7
O=C1c2ccccc2C(c2nnnn2Cc2ccccc2)N1C1CC1 (stereo not drawn)	-1	4	-3	7	-3	4	x	x
COc1ccc(C(=O)NC(=S)NNC(=O)c2ccccc2C)cc1	1	3	8	-1	-8	25*	29*	-1
CC1=C(C(=O)N(C)C)CC(CC(=O)NCc2cccc3ccccc23)C(=O)N1CCCN1CCCC1=O (stereo not drawn)	0	-5	5	3	-10	21*	-3	-7
O=C(O)CCN1C(=O)c2ccccc2Sc2ncccc21	0	10	6	-5	-6	23*	0	-2
CC1CCc2nc3sc4c(c3c(N)c2C1)CCCC4 (stereo not drawn)	1	7	2	4	1	20*	11	-5
Cc1ccc(OCCCCN2CCCCC2)c(C)c1	-1	-2	5	9	-8	0	x	x
Cc1ccc(C(=O)N/N=C\c2ccccn2)cn1	-1	-2	15	1	-4	2	x	x
O=C1c2ccccc2C(=O)c2c(Nc3ccc(CCO)cc3)ccc(O)c21	1	-3	0	-7	-1	21*	48*	3	535nm interf DR=>122
Cc1cccc(-c2cccc3c4c([nH]c23)[C@@H]2C[C@H](N(C)C(=O)NC3CCCCC3)[C@H]([C@H](C)O)CN2CC4)c1	x	x	x	0	x	7	x	x
O=C(NN1CCOCC1)c1cccc2ccccc12	0	0	5	-2	-2	21*	5	-7
CCOC(=O)/C(=C/C=C1\Sc2ccccc2N1CC)C(C)=O	x	x	x	x	-4	x	x	x
NNC(=O)COc1ccccc1F	-1	6	4	-3	0	-3	x	x
CC(C)CC(N)c1csc(NC(=O)c2cc(C(C)(C)C)nn2Cc2ccccc2)n1 (stereo not drawn)	1	5	1	-1	4	12	x	x
Cc1ccc(NC(=O)/C=C\C(=O)O)c([N+](=O)[O-])c1	1	15	5	-1	7	21*	1	-6
Cc1cccc(C)c1NC(=O)N1CCC(n2cnc3ccccc32)CC1	-1	-3	-5	5	-3	3	x	x
Cc1cccc2sc(NNC(=O)c3cc(-c4cccs4)nc4ccccc34)nc12	1	12	2	5	-3	50*	49*	8.8*
CCOC(=O)C(=CNc1ccc(Cl)cn1)C(=O)OCC	4	-6	-14	0	7	0	x	x
O=C(CNC(=O)c1sc2ccccc2c1Cl)NCc1ccc(F)cc1	0	-4	-11	10	-5	7	x	x
O=C(NNC(=S)Nc1cccc(Cl)c1)c1ccccc1OC(F)F	0	6	-5	4	-3	25*	43*	2	535nm interf DR=>122
COc1ccc(/C=N/NC(N)=S)cc1	2	-5	-7	-4	-8	21*	2	-9
CCn1c(Cc2cccs2)nnc1SCC(=O)Nc1cccc2ccccc12	x	x	x	5	x	2	x	x
SMILES	MsrA inhibitor	ARFGAP1 inh	ASAP1 inh	NR1D1 modulator	bovine MsrA act	sPLA2-III inh	sPLA2 confirm	BODIPY interf	others
C=CCN(C)CC#Cc1ccc(C)cc1	x	x	x	-2	x	13	x	x
Cc1cc2nc(-c3ccc(F)cc3)c(Cc3cccc(Cl)c3)n2c(C)c1Br	1	-16	7	-9	-15	-17	x	x
Cc1ccc(CC2S/C(=N/N=C/c3ccco3)NC2=O)cc1 (stereo not drawn)	2	-4	9	-1	-12	-1	x	x
COc1ccc(CCNC(=O)c2cnc3ccccn3c2=O)cc1	4	11	0	14	1	21*	-5	-4
Cc1ccc(-n2c(SCC(=O)O)nc3c(sc(=S)n3-c3ccc(C)c(C)c3)c2=O)cc1	3	-11	7	5	-3	-29	x	x
CC(=O)c1cc2c(cc1NS(=O)(=O)c1ccccc1)OCO2	1	-3	-9	-1	-2	1	x	x
CCOc1cc(/C=N/N=C2/NC(=O)C(CC(=O)O)S2)ccc1OCc1ccc(Cl)cc1 (stereo not drawn)	3	4	-11	-4	-7	-20	x	x
COc1cc(C(=O)NCC(=O)N/N=C/c2ccc(-c3ccc([N+](=O)[O-])cc3)o2)cc(OC)c1OC	2	6	-9	-3	-2	5	x	x
CCOC(=O)c1ccc2c(c1)C(=O)N(C1CCCCC1)C2=O	0	2	2	-5	-1	20*	3	-8
COc1ccc(-c2cc(C(=O)NCC3CCCO3)on2)cc1OC (stereo not drawn)	1	-1	-10	0	-1	12	x	x
COc1ccc(C(=O)N/C(=C\c2ccccc2)C(=O)Nc2ccc(C(=O)O)cc2)cc1	0	-1	-4	4	-4	0	x	x
CCOC(=O)C1(C(=O)OCC)NC(=O)CC1CC(C)C (stereo not drawn)	-1	-1	5	8	-1	3	x	x
Cc1ccccc1OCC(=O)Nc1ccc2c(c1)OCO2	0	8	5	1	1	23*	-2	-8
O=c1cc(C(F)(F)C(F)F)oc2ccccc12	0	11	1	2	-2	25*	-2	-6
COc1cccc(/C=C2/SC(=S)N(CC(=O)NNC(=O)c3ccccc3O)C2=O)c1	1	-4	-5	-1	-1	23*	22*	-8
O=C(Nc1ccccc1OC(F)F)c1oc2ccccc2c1COc1ccccc1	1	-6	7	18	-7	25*	4	-13
O=C(NNc1nc2cc3c(cc2s1)OCO3)c1ccc(F)cc1	2	2	10	-3	-6	23*	38*	0	535nm interf DR=>122
COc1cc(C(=O)Nc2ccncc2)cc(OC)c1OC	1	3	-14	1	0	21*	-3	-8
CCN(CC(=O)NC(C)(C)C)C(=O)COc1c(Cl)cc(Cl)c2ccc(C)nc12	1	6	-3	0	-3	-4	x	x
COc1ccc(CC(=O)NNC(=O)c2cnccn2)cc1	0	1	-7	1	-7	20*	8	-7
